The list is not random: actives were taken first. Their share in the collection is about 0.99%.
ABCB1 block = ABCB1 efflux pump inhibitors, primary screen, cell-based, multiplex, flow cytometry, ABCG2 counter-screen; CCRF-Adr cells, JC-1 efflux; actives 0.067% (n = 190,000); AID 1326, 2008; inhibition, % at 6.6 µM; ATP-dependent translocase ABCB1 (Homo sapiens), P08183; in the data active means inhibition above about 40%;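 further: 0% = vehicle and 100% = reference inhibitor; higher value means more JC-1 retained so stronger ABCB1 efflux block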
GRK2 inh = compounds blocking aptamer binding on GRK2 – biochemical, human GRK2, bead flow cytometry, HTS, primary screen | Beta-adrenergic receptor kinase 1 (Homo sapiens), P25098 | actives 0.59% (n = 330,000) | FAM-aptamer displacement from GRK2 | inhibition of aptamer binding, % at 10 µM;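 active means inhibition of aptamer binding above 40%, roughly 3 SD of noise, on plates passing a quality check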;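 further: median bead fluorescence of bound FAM aptamer so fluorescent compounds give negative values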
Ins promoter up = insulin promoter activators in MIN6 cells, imaging, high-content screening, mouse beta cells; MIN6 insulin promoter-GFP reporter; hits give high values; z-score at 5 µM; actives 0.3% (n = 190,000);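 active means z-score above 3 at 5 µM with at least 500 cells counted in the well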
Tn6 DDE FP = inhibitors of Tn6 peptide binding to fibrin DD(E), primary screen, biochemical, fluorescence polarization, human fibrin, Tn6 probe | Fibrinogen beta chain (Homo sapiens), P02675 | Fibrin DD(E) TRITC-Tn6 fluorescence polarization displacement | inhibition, % at 8.3 µM | actives 0.21% (n = 370,000);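 active means inhibition above a per-campaign cutoff: mean of compounds within control limits plus 3 SD, cut at about 15% in these data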;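 further: 0% = median of all compound wells on the plate and 100% = blocking peptide control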
ABCG2 block = ABCG2 efflux pump inhibitors, primary screen, multiplex with ABCB1, IgMXP3 cells, flow cytometry. JC-1 efflux. Broad substrate specificity ATP-binding cassette transporter ABCG2 (Homo sapiens), Q9UNQ0. inhibition, % at 6.6 µM. actives 0.1% (n = 190,000);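 active means inhibition above 80%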;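 further: 0% = DMSO and 100% = nicardipine control wells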
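Test system: ABCG2 IgMXP3 and barcoded ABCB1 CCRF-Adr cell mix; Schedule: cells with compound and JC-1, 10 min at 25 °C, rotating, no wash; Technique: flow cytometry of retained JC-1 fluorescence; Measure: % inhibition of efflux relative to nicardipine and DMSO; Controls: nicardipine high and DMSO low controls.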
Tn7 DDE FP = inhibitors of Tn7 peptide binding to fibrin DD(E), primary screen, biochemical, fluorescence polarization, human fibrin, Tn7 probe | actives 0.13% (n = 370,000) | FP displacement of FITC-Tn7 peptide from fibrin DD(E); 0% = median of compound wells per plate | inhibition, % at 8.3 µM | Fibrinogen beta chain (Homo sapiens), P02675;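 active means inhibition above the mean of compounds falling within the control limits plus 3 SD of them, cut at about 14% in these data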;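 further: 0% = plate median of compound wells and 100% = 10 µM Aha-Tn7 peptide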
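assay system = human clot-derived fibrin DD(E) complex | quantity = Fibrin-DD(E) at 2 µM final | timing = 10 min preincubation, 3 h with tracer, room temperature | signal = fluorescence polarization | measure = percent inhibition | benchmarks = high control wells with 10 µM unlabelled Aha-Tn7 peptide (full inhibition) | replicates = singlicate testing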
GRK2 CP1 = GRK2 aptamer-displacing inhibitors, retest, confirmation, biochemical, cherry pick 1, bead flow cytometry; shares compounds with GRK2 inh; bead-bound GRK2, FAM-aptamer displacement; aptamer displacement, % at 10 µM; actives 4% (n = 2,000);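 active means aptamer displacement above 40%, near three times the noise of non-fluorescent compounds, on plates passing quality checks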;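 further: negative values mostly reflect intrinsic compound fluorescence rather than true enhancement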
Aptamer quench = fluorescent aptamer quenching in GRK2 counter-screen dose response | Fluorescent RNA aptamer beads, flow cytometry; hits give high values | shares compounds with GRK2 inh | 110 tested, under 10 active | fluorescence change (kMESF span), kMESF (test concentration not listed);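 active means compounds whose bead fluorescence drops by more than 37 kMESF across the dose range, marking them as dye quenchers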
FAM quench CP1 = aptamer fluorescence quenching in GRK2 counter-screen. shares compounds with GRK2 inh. Carboxyfluorescein RNA aptamer on beads, flow cytometry quenching; hits give low values. fluorescence response (% of DMSO), % at 10 µM. 2,000 tested, under 10 active. AID 504580;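 active means compounds that quench the bead-bound fluorescent RNA probe, cutting fluorescence to under half of the solvent control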;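 further: counterscreen run without GRK2 so only probe quenching by compound is measured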
GRK2 confirm 2 = GRK2 aptamer-displacing inhibitors, hit retest, confirmation, biochemical, cherry pick 2, bead flow cytometry. shares compounds with GRK2 inh. bead-bound GRK2, FAM-aptamer displacement. 360 tested, under 10 active. AID 504782, 2011. inhibition of aptamer binding, % at 10 µM;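 active means inhibition of aptamer binding above 40%, about triple the noise seen with nonglowing compounds, on plates passing quality control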;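 further: negative values mostly come from compounds that fluoresce themselves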
FAM quench CP2 = aptamer fluorescence quenching in GRK2 counter-screen. shares compounds with GRK2 inh. carboxyfluorescein RNA aptamer beads, flow cytometry quenching; hits give low values. fluorescence response vs DMSO, % at 10 µM. 360 tested, under 10 active. AID 588494;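 active means response vs DMSO under 50%, meaning signal dropped by over half, treated as fluorescence quencher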;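 further: labelled aptamer on streptavidin beads without GRK2 as a quench counter-screen; 100% = bead fluorescence of DMSO wells and lower means quenching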
The depositor's hits bear a star; ? = inconclusive; · = not tested or not shown.

SMILES | ABCB1 block | GRK2 inh | Ins promoter up | Tn6 DDE FP | ABCG2 block | Tn7 DDE FP | GRK2 CP1 | FAM quench CP1 | others
COc1ccc(C(=O)c2no[n+]([O-])c2C(=O)c2ccc(OC)cc2)cc1 | 0.0 | 0.0 | -0.05 | 3.5 | -0.3 | -0.1 | · | ·
Cc1cc(NC(=O)Nc2cccc(C(F)(F)F)c2)n(C)n1 | -0.3 | 74.0* | -0.21 | -6.2 | 2.8 | -0.1 | -1.7 | 99.1
Cc1cccnc1NC(=O)CCNC(=O)c1ccccc1Cl | · | 44.0* | · | 1.3 | · | -1.8 | · | · | GRK2 confirm 2=11.5;FAM quench CP2=102.0
CCC(CO)[n+]1c(C)cc(/C=C2\Sc3ccccc3N2Cc2ccccc2)cc1C (centres undefined) | -1.1 | 71.0* | ? | -2.8 | -3.5 | -15.4 | 29.8 | 137.9
CCC(=O)N1c2ccc(S(=O)(=O)CCC(=O)NC3CCCC3)cc2CC1C (centres undefined) | 0.4 | 0.0 | 0.83 | 1.2 | 1.7 | 4.5 | · | ·
O=C1COc2ccc(S(=O)(=O)N3CCc4ccccc43)cc2N1 | · | 4.0 | -0.79 | -4.3 | · | 4.1 | · | ·
CCC(=O)N1c2ccc(S(=O)(=O)CCC(=O)NCc3cccs3)cc2CC1C (centres undefined) | 0.1 | 0.0 | 2.03 | -1.9 | 1.0 | 2.4 | · | · | GRK2 confirm 2=-8.5;FAM quench CP2=101.0
COc1ccc(N(C(=O)c2ccco2)S(=O)(=O)c2cccs2)cc1 | -1.5 | 98.0* | -0.13 | -0.1 | 1.1 | 6.1 | -0.6 | 96.7
COc1ccc(CC(=O)NC2CC(C)(C)NC(C)(C)C2)cc1 | 0.3 | 42.0* | · | 7.6 | -0.1 | 6.0 | -0.4 | 99.5
CSc1nc2sc3c(c2c(=O)n1C)CCC3 | · | 1.0 | · | -5.1 | · | -3.6 | · | · | GRK2 confirm 2=-68.8;FAM quench CP2=98.0
COc1cc(OC)c(OC)cc1/C=C/c1cc(C(=O)O)c2ccccc2n1 | 0.0 | 0.0 | 0.87 | 10.2 | -2.8 | -7.5 | · | ·
Cc1ccccc1CN1[C@@H](C)[C@H](c2ccccc2)Oc2cccc(N3CCCC(C)C3)c2S1(=O)=O (some centres undefined) | · | · | · | -6.3 | · | -8.2 | · | ·
CN(C)CCCN(C(=O)c1ccc(S(=O)(=O)N2CCCCC2)cc1)c1nc2cc3c(cc2s1)OCO3 | · | 15.0 | · | -1.3 | · | 2.3 | -13.7 | 101.4
O=Cc1ccc(N2N=C(c3ccccc3)CC2c2ccccc2)cc1 (centres undefined) | · | 46.0* | · | 3.9 | · | 3.7 | 6.3 | 95.1
CCOC(=O)NC(Nc1sc2c(c1C(=O)OC)CCN(C)C2)(C(F)(F)F)C(F)(F)F | 0.4 | 3.0 | -0.02 | -1.5 | 0.2 | -3.1 | · | ·
CCOC(=O)Nc1ccc2c(c1)nc(CN1CCN(C(C)=O)CC1)n2C | 0.5 | 68.0* | -0.38 | 5.3 | 9.8 | 3.0 | -0.5 | 104.3
N#Cc1cccc(NC(=O)CNc2cccc(S(=O)(=O)N3CCCCC3)c2)c1 | · | 0.0 | · | 0.7 | · | -5.2 | 1.1 | 101.7
CCCCNC(=O)C[C@H]1C[C@@]2(C(=O)OC)C(=C[C@H](C(C)(C)C)O[C@@H]2C)N(Cc2cccc3ccccc23)C1=O | · | · | · | -4.7 | · | 5.7 | · | ·
Cc1cc(C)cc(NC(=O)COC(=O)c2ccc3c(c2)OCCO3)c1 | · | 100.0* | · | -6.1 | · | -1.1 | -2.5 | 102.2
Cc1occc1C(=O)NNC(=S)Nc1ccccc1C(F)(F)F | -0.6 | 0.0 | -0.18 | 1.8 | -6.6 | -4.9 | · | ·
CC(c1c[nH]c2ccccc12)c1c[nH]c2ccc(Br)cc12 (centres undefined) | · | · | · | 5.1 | · | -5.7 | · | ·
COc1cc(C2OCC3C(c4ccc(OC5OC(CO)C(O)C(O)C5O)c(OC)c4)OCC23)ccc1O (centres undefined) | -0.7 | 0.0 | 0.52 | -2.1 | -0.4 | 1.8 | 0.5 | 98.2
O=C(O)c1ccc(-n2cccc2/C=C2/SC(=O)N(CC(=O)N3CCCC3)C2=O)cc1 | · | 82.0* | · | 4.6 | · | 5.0 | 63.4* | 132.7 | Aptamer quench=15.9
Cc1ccc(C(=O)Nc2cccc(C(F)(F)F)c2)cc1NC(=O)c1c[nH]c2cc(C(F)(F)F)ccc2c1=O | · | 0.0 | · | -5.0 | · | -1.8 | -14.1 | 97.4
Cc1cc2c(cc1S(=O)(=O)N1CCc3ccccc31)NC(=O)CO2 | 0.9 | 73.0* | -0.67 | 1.4 | 3.3 | 4.7 | 3.0 | 97.0
SMILES | ABCB1 block | GRK2 inh | Ins promoter up | Tn6 DDE FP | ABCG2 block | Tn7 DDE FP | GRK2 CP1 | FAM quench CP1 | others
COc1ccc(CNC(=O)COC(=O)c2ccc3c(c2)OCCO3)cc1 | 0.2 | 58.0* | -0.61 | 3.0 | 1.3 | 6.3 | -3.8 | 104.4
Cc1ccc(NC(=O)CSC2=C(C#N)C(c3ccco3)C3=C(CCCC3=O)N2)cc1 (centres undefined) | 1.1 | 57.0* | 1.49 | -0.2 | 4.3 | 2.1 | 0.3 | 93.8
COc1ccc2c(CCNC(N)=S)c[nH]c2c1 | · | 1.0 | 0.98 | 7.3 | · | 4.1 | · | ·
O=C(Nn1cnnc1)c1ccc(Cl)c(Cl)c1 | · | 1.0 | · | -3.6 | · | 0.9 | · | ·
CCn1c(=S)[nH]c2cc(Cl)ccc21 | · | 0.0 | · | -1.1 | · | 0.8 | · | ·
CCc1ccc(CN(C)CC(=O)Nc2ccc(S(=O)(=O)N3CCOCC3)cc2)cc1 | · | 99.0* | · | -3.6 | · | -1.0 | -2.5 | 104.3
COc1ccc(-c2noc(N3CCC(C(=O)Nc4ccc(OC)c(OC)c4)CC3)n2)cc1 | · | 83.0* | · | -4.8 | · | -6.8 | -0.5 | 99.9
CCC(Oc1ccccc1)C(=O)Nc1nnc(S(=O)(=O)Nc2ccccc2)s1 (centres undefined) | · | 49.0* | · | 3.9 | · | -3.4 | -2.8 | 103.6
O=C(Nc1cccc([N+](=O)[O-])c1)c1cccc(C(=O)Nc2cccc([N+](=O)[O-])c2)c1 | · | 67.0* | 0.42 | 2.2 | · | -4.3 | 27.4 | 100.7
CC(=O)N1CCc2cc(S(=O)(=O)CCC(=O)NCc3cccs3)ccc21 | 0.5 | 2.0 | 1.18 | 5.4 | 2.4 | 11.2 | · | · | GRK2 confirm 2=9.7;FAM quench CP2=99.0
